Each block holds one molecule with its values, some of them ahead of it. The source made the active and inactive calls. No cut-off for these calls is given here.
Key:
Rattus norvegicus [1] = assay: Antiallergic activity against egg albumin-induced anaphylaxis in po dosed sensitized rat compound administered 15 mins prior to antigen challenge as single dose by passive cutaneous anaphylaxis test; type: functional
Procedure, shortened: (§1)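 Male Sprague–Dawley or Wistar rats (100–150 g) were passively sensitized by two intradermal dilutions of rat anti-egg-albumin serum, which was mainly IgE and raised with EA im (10 mg/kg) plus killed pertussis vaccine iv. After 48 h, drug or vehicle was given. Rats were then challenged iv with EA plus Evans Blue (25 mg/kg each). Spot diameter was read 20–30 min later; ≥5 rats/compound. % inhibition was calculated versus control mean diameter.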

Rattus norvegicus [2] = assay: Antiallergic activity against egg albumin-induced anaphylaxis in sensitized rat at 30 mg/kg, po administered 15 mins prior to antigen challenge as single dose measured up to 4 hrs by passive cutaneous anaphylaxis test; type: functional, organism-based; set-up: dose 30 mg/kg; procedure, shortened: as §1
Rattus norvegicus [3] = assay: Antiallergic activity against egg albumin-induced anaphylaxis in iv dosed sensitized rat compound administered 15 mins prior to antigen challenge as single dose by passive cutaneous anaphylaxis test; type: functional; procedure, shortened: as §1
Rattus norvegicus [4] = assay: Antiallergic activity against egg albumin-induced anaphylaxis in sensitized rat at 5 mg/kg, po administered 15 mins prior to antigen challenge as single dose measured up to 4 hrs by passive cutaneous anaphylaxis test; type: functional, organism-based; set-up: dose 5 mg/kg; procedure, shortened: as §1
Rattus norvegicus [5] = assay: Antiallergic activity against egg albumin-induced anaphylaxis in sensitized rat at 10 mg/kg, po administered 15 mins prior to antigen challenge as single dose measured up to 4 hrs by passive cutaneous anaphylaxis test; type: functional, organism-based; set-up: dose 10 mg/kg; procedure, shortened: as §1
Rattus norvegicus [6] = assay: Inhibition of egg albumin-induced allergic bronchospasm in sensitized, spontaneously breathing and anesthesized Harlan-Wistar rat assessed as inhibition of control allergic hypotension response at 0.78 mg/kg administered intraduodenally 15 min prior to antigen challenge; type: functional; settings: route intraduodenal
Procedure, shortened: (§2)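 Male Harlan-Wistar rats (225–275 g) were sensitized with EA im (1 mg/rat) plus pertussis vaccine ip. After 13–15 days they were urethane-anesthetized (1.5 g/kg ip). Drug was given intraduodenally in methocel or iv in saline, then EA 2 mg/rat iv. Pulmonary ventilation pressure and mean arterial pressure were recorded. Individual responses were compared with a separate vehicle-control group mean; 4–15 rats/group.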

Rattus norvegicus [7] = assay: Inhibition of egg albumin-induced allergic bronchospasm in sensitized, spontaneously breathing and anesthesized Harlan-Wistar rat assessed as drop in mean arterial blood pressure at 0.78 mg/kg administered intraduodenally 15 min prior to antigen challenge (reference value: 46.3 +/- 3.5 %); type: functional; settings: route intraduodenal; procedure, shortened: as §2
Mast cell [8] = assay: Inhibition of histamine release in Sprague-Dawley rat peritoneal mast cells at 20 uM after 10 mins by fluorimetry relative to control; type: functional
Procedure, shortened: (§3)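 Peritoneal lavage cells from male Sprague–Dawley rats (200–300 g) were sensitized for 2 h at 37 °C in rat anti-EA serum with heparin. Cells were resuspended in buffered HBSS and challenged with EA. Drug was added together with antigen. After 10 min incubation, histamine was measured fluorimetrically. % inhibition was calculated versus release without drug.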

Rattus norvegicus [9] = assay: Inhibition of egg albumin-induced allergic bronchospasm in sensitized, spontaneously breathing and anesthesized Harlan-Wistar rat assessed as drop in mean arterial blood pressure at 0.39 mg/kg administered intraduodenally 15 min prior to antigen challenge (reference value: 46.3 +/- 3.5 %); type: functional; settings: route intraduodenal; procedure, shortened: as §2
Rattus norvegicus [10] = assay: Inhibition of egg albumin-induced allergic bronchospasm in sensitized, spontaneously breathing and anesthesized Harlan-Wistar rat assessed as inhibition of control allergic bronchospasm response compound administered intraduodenally 15 min prior to antigen challenge; type: functional; procedure, shortened: as §2
Rattus norvegicus [11] = assay: Inhibition of egg albumin-induced allergic bronchospasm in sensitized, spontaneously breathing and anesthesized Harlan-Wistar rat assessed as inhibition of control allergic hypotension response compound administered intraduodenally 15 min prior to antigen challenge; type: functional; settings: in the assay text read “bronchospasm response” for “hypotension response”; procedure, shortened: as §2
Rattus norvegicus [12] = assay: Inhibition of egg albumin-induced allergic bronchospasm in sensitized, spontaneously breathing and anesthesized Harlan-Wistar rat assessed as inhibition of control allergic hypotension response at 0.39 mg/kg administered intraduodenally 15 min prior to antigen challenge; type: functional; settings: route intraduodenal; procedure, shortened: as §2
Rattus norvegicus [13] = assay: Inhibition of egg albumin-induced allergic bronchospasm in sensitized, spontaneously breathing and anesthesized Harlan-Wistar rat assessed as drop in mean arterial blood pressure at 3.125 mg/kg administered intraduodenally 15 min prior to antigen challenge (reference value: 46.3 +/- 3.5 %); type: functional; settings: route intraduodenal; procedure, shortened: as §2
Rattus norvegicus [14] = assay: Inhibition of egg albumin-induced allergic bronchospasm in sensitized, spontaneously breathing and anesthesized Harlan-Wistar rat assessed as drop in pulmonary arterial blood pressure at 0.39 mg/kg administered intraduodenally 15 min prior to antigen challenge (reference value: 32.2 +/- 4.7 %); type: functional; settings: route intraduodenal; procedure, shortened: as §2
Mast cell [15] = assay: Inhibition of histamine release in Sprague-Dawley rat peritoneal mast cells at 5 uM after 10 mins by fluorimetry relative to control; type: functional; procedure, shortened: as §3
Rattus norvegicus [16] = assay: Inhibition of egg albumin-induced allergic bronchospasm in sensitized, spontaneously breathing and anesthesized Harlan-Wistar rat assessed as inhibition of control allergic bronchospasm response at 3.125 mg/kg administered intraduodenally 15 min prior to antigen challenge; type: functional; settings: route intraduodenal; procedure, shortened: as §2
Rattus norvegicus [17] = assay: Inhibition of egg albumin-induced allergic bronchospasm in sensitized, spontaneously breathing and anesthesized Harlan-Wistar rat assessed as drop in pulmonary arterial blood pressure at 3.125 mg/kg administered intraduodenally 15 min prior to antigen challenge (reference value: 32.2 +/- 4.7 %); type: functional; settings: route intraduodenal; procedure, shortened: as §2
Rattus norvegicus [18] = assay: Inhibition of egg albumin-induced allergic bronchospasm in sensitized, spontaneously breathing and anesthesized Harlan-Wistar rat assessed as inhibition of control allergic bronchospasm response at 0.78 mg/kg administered intraduodenally 15 min prior to antigen challenge; type: functional; settings: route intraduodenal; procedure, shortened: as §2
Rattus norvegicus [19] = assay: Inhibition of egg albumin-induced allergic bronchospasm in sensitized, spontaneously breathing and anesthesized Harlan-Wistar rat assessed as drop in pulmonary arterial blood pressure at 0.78 mg/kg administered intraduodenally 15 min prior to antigen challenge (reference value: 32.2 +/- 4.7 %); type: functional; settings: route intraduodenal; procedure, shortened: as §2
Plasma = assay: Drug metabolism in Sprague-Dawley rat plasma assessed as sodium 2-carboxy-6-ethyl-4a,7a-dihydrothieno[2,3-d]pyrimidin-4-olate formation at 50 mg/kg, po; type: ADME, organism-based; set-up: dose 50 mg/kg, route oral; settings: in vivo
Procedure, shortened: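 Mature Sprague–Dawley rats (150–200 g) were fasted overnight and given a single 50 mg/kg oral dose. Blood was taken at 0.5–6 h, two rats per time point. Plasma (1 mL) was acidified to pH 1–2 and extracted twice with CHCl₃. The dried residue was taken up in methanol and quantified by reverse-phase C-18 HPLC.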

Rattus norvegicus [20] = assay: Inhibition of egg albumin-induced allergic bronchospasm in sensitized, spontaneously breathing and anesthesized Harlan-Wistar rat assessed as inhibition of control allergic bronchospasm response at 0.39 mg/kg administered intraduodenally 15 min prior to antigen challenge; type: functional; settings: route intraduodenal; procedure, shortened: as §2
Mast cell [21] = assay: Inhibition of histamine release in Sprague-Dawley rat peritoneal mast cells at 1.25 uM after 10 mins by fluorimetry relative to control; type: functional; procedure, shortened: as §3
Rattus norvegicus [22] = assay: Inhibition of egg albumin-induced allergic bronchospasm in sensitized, spontaneously breathing and anesthesized Harlan-Wistar rat assessed as inhibition of control allergic hypotension response at 3.125 mg/kg administered intraduodenally 15 min prior to antigen challenge; type: functional; settings: route intraduodenal; procedure, shortened: as §2
Rattus norvegicus [23] = assay: Antiallergic activity against egg albumin-induced anaphylaxis in sensitized rat at 25 mg/kg, po administered 15 mins prior to antigen challenge as single dose measured up to 4 hrs by passive cutaneous anaphylaxis test; type: functional, organism-based; set-up: dose 25 mg/kg; procedure, shortened: as §1
Rattus norvegicus [24] = assay: Antiallergic activity against egg albumin-induced anaphylaxis in sensitized rat at 50 mg/kg, po administered 15 mins prior to antigen challenge as single dose measured up to 4 hrs by passive cutaneous anaphylaxis test; type: functional, organism-based; set-up: dose 50 mg/kg; procedure, shortened: as §1

SMILES: CCOC(=O)c1nc2sc(CC)cc2c(=O)o1
ED50 (Rattus norvegicus [1]): 34.4 mg/kg

SMILES: CCOC(=O)c1nc2sc(CC(C)C)c(C)c2c(=O)[nH]1
ED50 (Rattus norvegicus [1]): 8.1 mg/kg

SMILES: CCOC(=O)C(=O)Nc1sccc1C(N)=O
Activity (Rattus norvegicus [2]): Active | ED50 (Rattus norvegicus [1]): 4.5 mg/kg | ED50 (Rattus norvegicus [3]): 0.2 mg/kg

SMILES: CCOC(=O)c1nc2sc(CC(C)C)c(C)c2c(=O)o1
Activity (Rattus norvegicus [4]): inactive

SMILES: Cc1csc2nc(C(=O)[O-])nc([O-])c12.O.[Na+].[Na+]
ED50 (Rattus norvegicus [1]): 50 mg/kg

SMILES: CCc1sc2nc(C(=O)[O-])nc([O-])c2c1C.O.[Na+].[Na+]
ED50 (Rattus norvegicus [1]): 10 mg/kg

SMILES: CCCCCCc1cc2c(=O)oc(C(=O)OCC)nc2s1
Activity (Rattus norvegicus [5]): inactive

SMILES: CCOC(=O)c1nc2sc(CC)c(C)c2c(=O)o1
Activity (Rattus norvegicus [4]): inactive

SMILES: CCCCCCc1sc2nc(C(=O)OCC)oc(=O)c2c1C
ED50 (Rattus norvegicus [1]): 8.2 mg/kg

SMILES: CCOC(=O)c1nc2sc(C(C)C)cc2c(=O)[nH]1
ED50 (Rattus norvegicus [1]): 17.9 mg/kg

SMILES: Cc1c(CC(C)C)sc2nc(C(=O)O)[nH]c(=O)c12
Activity (Rattus norvegicus [2]): Active

SMILES: CCOC(=O)c1nc2scc(C)c2c(=O)[nH]1
ED50 (Rattus norvegicus [1]): 50 mg/kg

SMILES: CCOC(=O)c1nc2sc(CC)c(N)c2c(=O)[nH]1
ED50 (Rattus norvegicus [1]): 10 mg/kg

SMILES: O.O=C([O-])c1nc([O-])c2c3c(sc2n1)CCCC3.[Na+].[Na+]
ED50 (Rattus norvegicus [1]): 50 mg/kg

SMILES: CCCCCCc1cc2c(=O)[nH]c(C(=O)OCC)nc2s1
ED50 (Rattus norvegicus [1]): > 5 mg/kg

SMILES: CCOC(=O)c1nc2sc(N)c(C)c2c(=O)[nH]1
ED50 (Rattus norvegicus [1]): < 50 mg/kg

SMILES: CC(C)c1cc2c([O-])nc(C(=O)[O-])nc2s1.O.[Na+].[Na+]
ED50 (Rattus norvegicus [1]): > 10 mg/kg | ED50 (Rattus norvegicus [3]): 1 mg/kg

SMILES: CCOC(=O)c1nc2sc(CC)c(C)c2c(=O)[nH]1
ED50 (Rattus norvegicus [1]): 11.3 mg/kg

SMILES: CCCCCCc1sc2nc(C(=O)OCC)[nH]c(=O)c2c1C
ED50 (Rattus norvegicus [1]): 50 mg/kg

SMILES: CCOC(=O)c1nc2sc(C(C)C)cc2c(=O)o1
ED50 (Rattus norvegicus [1]): > 10 mg/kg

SMILES: CCOC(=O)c1nc2sc(C(C)=O)c(C)c2c(=O)o1
Activity (Rattus norvegicus [4]): inactive

Drug metabolism (Plasma): metabolite_detected
SMILES: CCOC(=O)c1nc2sc(CC)cc2c(=O)[nH]1
inhibition in vivo at 0.78 mg/kg (Rattus norvegicus [6]): 5.2% | inhibition in vivo at 0.78 mg/kg (Rattus norvegicus [7]): 51.8% | inhibition at 20 µM (Mast cell [8]): 82% | inhibition in vivo at 0.39 mg/kg (Rattus norvegicus [9]): 48.7% | inhibition (Rattus norvegicus [10]): Dose-dependent effect | ED50 (Rattus norvegicus [10]; intraduodenal): 1 mg/kg | inhibition (Rattus norvegicus [11]): Dose-dependent effect | ED50 (Rattus norvegicus [11]; intraduodenal): 1 mg/kg | Activity (Rattus norvegicus [2]): Active | inhibition in vivo at 0.39 mg/kg (Rattus norvegicus [12]): 2.7% | inhibition in vivo at 3.125 mg/kg (Rattus norvegicus [13]): 42.4% | inhibition in vivo at 0.39 mg/kg (Rattus norvegicus [14]): 48.8% | inhibition at 5 µM (Mast cell [15]): 55% | inhibition in vivo at 3.125 mg/kg (Rattus norvegicus [16]): 53.6% | inhibition in vivo at 3.125 mg/kg (Rattus norvegicus [17]): 17.1% | inhibition in vivo at 0.78 mg/kg (Rattus norvegicus [18]): 27.8% | inhibition in vivo at 0.78 mg/kg (Rattus norvegicus [19]): 29.2% | ED50 (Rattus norvegicus [1]): 2.4 mg/kg | inhibition in vivo at 0.39 mg/kg (Rattus norvegicus [20]): 4.3% | inhibition at 1.25 µM (Mast cell [21]): 19% | inhibition in vivo at 3.125 mg/kg (Rattus norvegicus [22]): 18.9%

SMILES: CCc1sc2nc(C(=O)O)nc(O)c2c1N
Activity (Rattus norvegicus [23]): inactive

SMILES: Cc1c(CC(C)C)sc2nc(C(=O)[O-])nc([O-])c12.O.[K+].[K+]
ED50 (Rattus norvegicus [1]): 2.7 mg/kg | ED50 (Rattus norvegicus [3]): 0.14 mg/kg

SMILES: CC(=O)c1sc2nc(C(=O)O)nc(O)c2c1C
Activity (Rattus norvegicus [24]): inactive

SMILES: CCCCCCc1cc2c([O-])nc(C(=O)[O-])nc2s1.O.[Na+].[Na+]
ED50 (Rattus norvegicus [1]): 17.7 mg/kg

SMILES: CCOC(=O)c1nc2sc(CC)c(I)c2c(=O)[nH]1
ED50 (Rattus norvegicus [1]): 8.1 mg/kg

SMILES: CCOC(=O)c1nc2sc(C(C)=O)c(C)c2c(=O)[nH]1
ED50 (Rattus norvegicus [1]): 25 mg/kg

SMILES: CCc1cc2c([O-])nc(C(=O)[O-])nc2s1.O.[Na+].[Na+]
inhibition at 20 µM (Mast cell [8]): 73% | inhibition at 5 µM (Mast cell [15]): 51% | ED50 (Rattus norvegicus [1]): 13 mg/kg | ED50 (Rattus norvegicus [3]): 1.2 mg/kg | inhibition at 1.25 µM (Mast cell [21]): 22%

SMILES: CCOC(=O)c1nc2sccc2c(=O)[nH]1
ED50 (Rattus norvegicus [1]): > 25 mg/kg

Source: ChEMBL document CHEMBL3244400, “Synthesis of 3,4-dihydro-4-oxothieno[2,3-d]pyrimidine-2-carboxylates, a new series of orally active antiallergy agents” (J Med Chem, 1979)
